Measurements as given in ChEMBL document CHEMBL1134796, “Indenopyrazoles as novel cyclin dependent kinase (CDK) inhibitors” (J Med Chem, 2001).

Key:
[1] = target: Tyrosine-protein kinase ABL1 (Homo sapiens, UniProt P00519); assay: Inhibition of c-Abl kinase
[2] = target: Cyclin-dependent kinase 2/cyclin E (Homo sapiens, UniProt P24941); assay: Inhibition of Cyclin-dependent kinase 2-cyclin E; format: protein-complex assay
How it was run: (§1)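 Lysates of insect cells expressing the cdk and its cyclin partner, run in kinase buffer with ³²P-ATP, GST-Rb fusion substrate and the compound at varying concentrations. Reaction stopped with excess EDTA. GST-Rb captured on GSH-Sepharose beads, washed, and counted by scintillation. IC50 is the concentration giving 50% inhibition of kinase activity.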

[3] = target: Cyclin-dependent kinase 4/cyclin D1 (Homo sapiens, UniProt P11802); assay: Inhibition of Cyclin Dependent Kinase 4 cyclin D1; format: protein-complex assay; how it was run: as §1
Chain of Cyclin-dependent kinase 4/cyclin D1 (P11802 whole entry): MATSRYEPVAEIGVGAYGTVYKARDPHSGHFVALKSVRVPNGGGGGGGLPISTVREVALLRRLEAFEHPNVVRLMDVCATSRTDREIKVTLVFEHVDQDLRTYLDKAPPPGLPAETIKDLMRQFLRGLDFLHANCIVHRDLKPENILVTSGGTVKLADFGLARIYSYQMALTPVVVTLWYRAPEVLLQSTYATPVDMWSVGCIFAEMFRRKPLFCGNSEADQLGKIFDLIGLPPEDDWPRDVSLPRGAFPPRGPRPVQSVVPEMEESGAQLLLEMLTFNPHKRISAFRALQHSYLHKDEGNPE
Chain of Cyclin-dependent kinase 4/cyclin D1 (P24385 whole entry, further chain): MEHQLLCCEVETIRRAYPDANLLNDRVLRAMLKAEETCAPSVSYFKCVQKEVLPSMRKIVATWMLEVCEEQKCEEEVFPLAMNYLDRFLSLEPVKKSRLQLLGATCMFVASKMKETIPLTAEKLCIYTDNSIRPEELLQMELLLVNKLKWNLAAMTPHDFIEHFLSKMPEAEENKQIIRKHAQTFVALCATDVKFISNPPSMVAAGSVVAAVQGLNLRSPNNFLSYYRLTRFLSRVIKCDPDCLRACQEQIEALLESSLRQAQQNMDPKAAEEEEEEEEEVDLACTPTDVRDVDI

[4] = target: Protein kinase C (PKC); assay: Inhibition of protein kinase C (PKC); format: protein assay
[5] = Inhibition of protein kinase A (PKA)
[6] = tested on: HCT-116; assay: Inhibition of HCT116 cell proliferation; format: functional, cell-based; settings: Homo sapiens
How it was run: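 HCT116 cells cultured with compound at increasing concentrations. At selected time points, cells fixed with trichloroacetic acid and stained with sulforhodamine B. Unbound dye washed off, and bound dye extracted for optical density reading.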

[7] = tested on: AG1523; assay: Cytotoxic effect on human AG1523 fibroblast cells; format: functional, cell-based
[8] = tested on: Mus musculus; assay: In vivo antitumor activity in mice at 1 mg/kg/day (dosing schedule Q1DX14); format: functional
How it was run: (§2)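 Female nude mice carrying HCT116 human colon carcinoma xenografts, 1 × 10⁷ cells injected subcutaneously into the inguinal region. Drug given intraperitoneally once daily for 14 days, starting 7 days after cell injection. Tumors excised and weighed on day 15 post-dosing. Growth inhibition index (%) = (1 − mean net tumor weight treated/mean net tumor weight control) × 100.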

[9] = tested on: Mus musculus; assay: In vivo antitumor activity in mice at 1 mg/kg/day (dosing schedule Q1DX14); 8/8; format: functional
How it was run: (§3)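 Female nude mice bearing HCT116 human colon carcinoma xenografts (1 × 10⁷ cells/animal, injected s.c. into the inguinal region). Drug was given ip once daily for 14 days, starting 7 days after cell injection. On day 15 after dosing, tumors were excised and weighed. Tumor growth inhibition index (%) = (1 − mean net tumor weight treated/control) × 100. Survivors reflect acute drug toxicity.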

[10] = tested on: Mus musculus; assay: In vivo antitumor activity in mice at 7.5 mg/kg/day (dosing schedule Q1DX14); format: functional; how it was run: as §2
[11] = tested on: Mus musculus; assay: In vivo antitumor activity in mice at 7.5 mg/kg/day (dosing schedule Q1DX14); 5/8; format: functional; how it was run: as §3
[12] = tested on: Mus musculus; assay: In vivo antitumor activity in mice at 30 mg/kg/day (dosing schedule Q1DX14); format: functional; how it was run: as §2
[13] = tested on: Mus musculus; assay: In vivo antitumor activity in mice at 30 mg/kg/day (dosing schedule Q1DX14); 8/8; format: functional; how it was run: as §3
[14] = tested on: Mus musculus; assay: In vivo antitumor activity in mice at 3 mg/kg/day (dosing schedule Q1DX14); format: functional; how it was run: as §2
[15] = tested on: Mus musculus; assay: In vivo antitumor activity in mice at 10 mg/kg/day (dosing schedule Q1DX14); format: functional; how it was run: as §2
[16] = tested on: Mus musculus; assay: In vivo antitumor activity in mice at 3 mg/kg/day (dosing schedule Q1DX14); 8/8; format: functional; how it was run: as §3
[17] = tested on: Mus musculus; assay: In vivo antitumor activity in mice at 10 mg/kg/day (dosing schedule Q1DX14); 8/8; format: functional; how it was run: as §3

Chain of Tyrosine-protein kinase ABL1 (P00519 whole entry): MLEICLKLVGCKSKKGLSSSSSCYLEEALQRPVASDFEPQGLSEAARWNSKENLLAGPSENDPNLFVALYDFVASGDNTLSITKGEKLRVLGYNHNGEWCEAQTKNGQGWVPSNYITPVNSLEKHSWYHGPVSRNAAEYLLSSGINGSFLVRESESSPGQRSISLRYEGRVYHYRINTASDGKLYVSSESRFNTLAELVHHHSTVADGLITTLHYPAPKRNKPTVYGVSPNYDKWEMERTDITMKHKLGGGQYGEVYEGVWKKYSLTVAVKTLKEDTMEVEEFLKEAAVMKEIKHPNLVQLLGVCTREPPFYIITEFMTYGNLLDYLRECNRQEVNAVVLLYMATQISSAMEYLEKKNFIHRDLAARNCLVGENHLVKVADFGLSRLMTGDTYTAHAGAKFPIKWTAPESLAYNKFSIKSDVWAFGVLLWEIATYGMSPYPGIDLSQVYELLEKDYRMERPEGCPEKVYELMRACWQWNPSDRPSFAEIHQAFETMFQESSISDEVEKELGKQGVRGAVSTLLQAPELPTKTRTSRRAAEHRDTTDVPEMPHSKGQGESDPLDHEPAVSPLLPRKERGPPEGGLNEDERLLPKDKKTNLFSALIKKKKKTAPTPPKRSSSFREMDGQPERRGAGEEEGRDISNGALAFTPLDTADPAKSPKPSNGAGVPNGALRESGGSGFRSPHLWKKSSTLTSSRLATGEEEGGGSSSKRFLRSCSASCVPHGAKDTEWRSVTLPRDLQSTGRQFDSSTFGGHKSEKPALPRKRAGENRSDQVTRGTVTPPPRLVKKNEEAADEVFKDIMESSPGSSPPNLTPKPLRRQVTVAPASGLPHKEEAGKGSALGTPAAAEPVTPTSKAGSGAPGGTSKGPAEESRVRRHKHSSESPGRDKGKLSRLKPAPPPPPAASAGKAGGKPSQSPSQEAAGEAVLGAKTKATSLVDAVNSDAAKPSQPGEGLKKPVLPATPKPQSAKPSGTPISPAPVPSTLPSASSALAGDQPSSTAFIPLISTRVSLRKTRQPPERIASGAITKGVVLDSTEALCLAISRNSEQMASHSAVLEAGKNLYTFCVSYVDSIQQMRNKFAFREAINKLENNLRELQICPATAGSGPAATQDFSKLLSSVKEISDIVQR

SMILES | IC50 [2] [nM] | IC50 [3] [nM] | IC50 [6] [nM] | IC50 [7] [nM] | other results
COc1ccc(-c2[nH]nc3c2C(=O)c2ccccc2-3)cc1 | 26000 | 45000 |  |  | IC50 [1]: > 725000 nM; IC50 [4]: > 725000 nM; IC50 [5]: 239000 nM
COc1ccc(-c2[nH]nc3c2C(=O)c2c(NC(C)=O)cccc2-3)cc1 | 270 | 450 | 2700 |  | 
COc1ccc(-c2[nH]nc3c2C(=O)c2c(NC(=O)Cc4ccc(N)cc4)cccc2-3)cc1 | 38 | 480 | 400 | > 24000 | 
CO[C@@]12[C@H](COC(N)=O)C3=C(C(=O)C(C)=C(N)C3=O)N1C[C@@H]1N[C@@H]12 [MITOMYCIN] |  |  |  |  | Tumor weight [8]: 455 mg; inhibition in vivo at 1 mg/kg/day [8]: 58%; No. survived [9]: 8
CN1CCC(c2c(O)cc(O)c3c(=O)cc(-c4ccccc4Cl)oc23)[C@@H](O)C1 (mixture of isomers) |  |  |  |  | Tumor weight [10]: 538 mg; inhibition in vivo at 7.5 mg/kg/day [10]: 50%; No. survived [11]: 5
COc1ccc(-c2[nH]nc3c2C(=O)c2c(NC(=O)C(C)C)cccc2-3)cc1 | 1400 | 35000 | 2900 | > 28000 | 
COc1ccc(-c2[nH]nc3c2C(=O)c2c(NC(=O)C(C)(C)C)cccc2-3)cc1 | 2100 | 45000 | 7500 |  | 
COc1ccc(-c2[nH]nc3c2C(=O)c2c(NC=O)cccc2-3)cc1 | 80 | 200 | 690 | > 63000 | Tumor weight [12]: 608 mg; inhibition in vivo at 30 mg/kg/day [12]: 43%; No. survived [13]: 8; Tumor weight [14]: 1171 mg; inhibition in vivo at 3 mg/kg/day [14]: 0%; Tumor weight [15]: 871 mg; inhibition in vivo at 10 mg/kg/day [15]: 19%; No. survived [16]: 8; No. survived [17]: 8
COc1ccc(-c2[nH]nc3c2C(=O)c2c(NC(=O)c4ccccc4)cccc2-3)cc1 | 41000 | > 250000 |  |  | 
